Published values gathered from unrelated publications.
Effect on: metabolic stability
Species: human

For `CC(C)Oc1ccc(S(=O)(=O)c2ccc(Oc3cc(OCC(N)=O)c(C(=O)C(Cl)Cl)cc3[N+](=O)[O-])cc2)cc1`, the half-life was 46.7 min (liver microsomes; 20 µM).
For `CCC(CC)COC(=O)[C@H](C)N[P@](=O)(OC[C@@H]1C[C@@H](O)[C@H](n2cnc3c(N)nc(F)nc32)O1)Oc1ccccc1`, the half-life was 1.42 min (liver microsomes; 1 µM).
`O=C(c1ccc(F)cc1)C1CCN(CCn2c(=O)[nH]c3ccccc3c2=O)CC1` gave a half-life of 35.4 min (liver microsomes).
For `O=c1ccc2ccc(O)cc2o1`, the half-life was 1.85 min (liver microsomes).
The half-life of `CCOc1ccc(NC(C)=O)cc1` is reported as 67.1 min (liver microsomes).
`CC1(CN)CCN(c2cnc3c(Sc4ccncc4Cl)n[nH]c3n2)CC1` gave a half-life of 36.7 min (liver microsomes).
`CCOc1ccc2ccc(=O)oc2c1` has a half-life of 11.4 min (hepatocytes; 1 µM).
With `CSc1ncc(Br)c(C(=O)N[C@@H](CCC(=O)O)C(=O)N[C@@H](Cc2ccc3ccccc3c2)C(=O)N[C@@H](CC(C)C)C(=O)N[C@@H]2C[C@H]2c2ccccc2)n1` the half-life was 1900 min (plasma).
`O=c1ccc2cc(O)ccc2o1` gave a half-life of 63.5 min (liver microsomes; 20 µM).
`COc1ccc([C@@H]2Sc3ccccc3N(CCN(C)C)C(=O)[C@@H]2OC(C)=O)cc1` gave a half-life of 53.5 min (liver microsomes).
`CC(C)[N+](C)(CCOC(=O)C1c2ccccc2Oc2ccccc21)C(C)C` has a half-life of 25.8 min (plasma).
The half-life of `O=c1ccc2ccc(O)cc2o1` is reported as 12.4 min (hepatocytes; 1 µM).
With `Nc1ncnc2c1ncn2[C@@H]1O[C@H](CO)C[C@H]1O` the half-life was 12.3 min (liver microsomes; 1 µM).
For `O=C1CC[C@H](N2Cc3cc(N4CCN(CC5CCN(c6ccc([C@@H]7c8ccc(O)cc8CC[C@@H]7c7ccccc7)cc6)CC5)CC4)ccc3C2=O)C(=O)N1`, the half-life was 53.8 min (hepatocytes; 1 µM).
With `CCC(CC)COC(=O)[C@H](C)N[P@@](=O)(OC[C@@H]1C[C@@H](O)[C@H](n2cnc3c(N)ncnc32)O1)Oc1ccccc1` the half-life was 0.67 min (liver microsomes; 1 µM).
